Assay results published in ChEMBL document CHEMBL3085663, “Hypoxia-targeting carbonic anhydrase IX inhibitors by a new series of nitroimidazole-sulfonamides/sulfamides/sulfamates” (J Med Chem, 2013).
Active and inactive are the calls of the source. The calls are words filed in the database; no cut-off is given here.

Tests used:
[1] = biological target: Carbonic anhydrase 9 (Homo sapiens, UniProt Q16790); test: Inhibition of recombinant human catalytic domain of carbonic anhydrase-9 preincubated for 15 mins by stopped-flow CO2 hydration assay
[2] = test system: HT-29; test: Reduction in hypoxia-induced extracellular acidosis in human HT-29 cells at 1 mM after 24 hrs; assay type: functional, cell-based
How it was run: (§1)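 Exponentially growing HT-29 or HeLa cells were cultured in DMEM with 10% FBS, under hypoxia (0.2% O₂, 5% CO₂, balance N₂) or normoxia (20% O₂, 5% CO₂). Compounds were added in medium with 1% DMSO at final 0.1 or 1 mM. Medium pH was measured before and immediately after incubation, reported as ΔpHe, as mean ± SD of at least three independent experiments.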

[3] = test system: HeLa; test: Reduction in hypoxia-induced extracellular acidosis in human HeLa cells at 1 mM after 24 hrs; assay type: functional, cell-based; how it was run: as §1
[4] = test system: HT-29; test: Reduction in hypoxia-induced extracellular acidosis in human HT-29 cells after 24 hrs; assay type: functional, cell-based; how it was run: as §1
[5] = test system: HT-29; test: Antitumor activity against human HT-29 cells xenografted in NMRI-nu mouse assessed as time to reach 4x starting volume of tumor at 10 mg/kg, iv administered 3 days per week for 3 weeks (reference value: 14.07 days); assay type: functional
How it was run: (§2)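 HT-29 cells in Matrigel were injected s.c. into the lateral flank of adult NMRI-nu mice (28−32 g). Dosing started at a tumour volume of 250 mm³ and was given i.v. One arm received 10 mg/kg daily for 3 days in 0.9% NaCl with 1% DMSO via the lateral tail vein. The other arm received 5 mg/kg at day 3. The schedule was repeated over 3 weeks. Read-out was time to reach 4× starting tumour volume against vehicle.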

[6] = test system: Mus musculus; test: Toxicity in NMRI-nu mouse xenografted with HT-29 cells assessed as body weight loss at 10 mg/kg, iv administered 3 days per week for 3 weeks; assay type: organism-based; design: dose 10 mg/kg, route intravenous; conditions: in vivo
[7] = test system: HT-29; test: Antitumor activity against human HT-29 cells xenografted in NMRI-nu mouse assessed as tumor growth inhibition at 10 mg/kg, iv administered 3 days per week for 3 weeks; assay type: functional, organism-based; design: dose 10 mg/kg; how it was run: as §2
[8] = test system: HeLa; test: Reduction in hypoxia-induced extracellular acidosis in human HeLa cells after 24 hrs; assay type: functional, cell-based; how it was run: as §1
[9] = biological target: Carbonic anhydrase 12 (Homo sapiens, UniProt O43570); test: Inhibition of recombinant human catalytic domain of carbonic anhydrase-12 preincubated for 15 mins by stopped-flow CO2 hydration assay
[10] = biological target: Carbonic anhydrase 2 (Homo sapiens, UniProt P00918); test: Inhibition of full length human cytosolic carbonic anhydrase-2 preincubated for 15 mins by stopped-flow CO2 hydration assay
[11] = biological target: Carbonic anhydrase 1 (Homo sapiens, UniProt P00915); test: Inhibition of full length human cytosolic carbonic anhydrase-1 preincubated for 15 mins by stopped-flow CO2 hydration assay
[12] = test system: HeLa; test: Reduction in hypoxia-induced extracellular acidosis in human HeLa cells at 0.1 to 1 mM after 24 hrs; assay type: functional, cell-based; how it was run: as §1
[13] = test system: Mus musculus; test: Toxicity in NMRI-nu mouse xenografted with HT-29 cells assessed as body weight loss at 5 mg/kg, iv administered on day 3 for 3 weeks; assay type: organism-based; design: dose 5 mg/kg, route intravenous; conditions: in vivo, 504 h
[14] = test system: HT-29; test: Antitumor activity against human HT-29 cells xenografted in NMRI-nu mouse assessed as time to reach 4x starting volume of tumor at 5 mg/kg, iv administered on day 3 for 3 weeks (reference value: 14.07 days); assay type: functional; how it was run: as §2
[15] = test system: HT-29; test: Antitumor activity against human HT-29 cells xenografted in NMRI-nu mouse assessed as tumor growth inhibition at 5 mg/kg, iv administered on day 3 for 3 weeks; assay type: functional, organism-based; design: dose 5 mg/kg; how it was run: as §2

Chain of Carbonic anhydrase 12 (O43570 whole entry, the tested form may be a part): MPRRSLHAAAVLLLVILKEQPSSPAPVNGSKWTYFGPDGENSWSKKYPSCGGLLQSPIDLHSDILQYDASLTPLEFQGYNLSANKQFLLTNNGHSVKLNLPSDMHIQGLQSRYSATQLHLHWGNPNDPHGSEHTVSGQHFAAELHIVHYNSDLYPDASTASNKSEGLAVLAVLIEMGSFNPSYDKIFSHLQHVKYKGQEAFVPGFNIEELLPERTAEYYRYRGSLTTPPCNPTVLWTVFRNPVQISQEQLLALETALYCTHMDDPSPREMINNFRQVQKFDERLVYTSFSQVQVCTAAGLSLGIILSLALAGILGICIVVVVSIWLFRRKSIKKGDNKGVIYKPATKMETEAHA
Chain of Carbonic anhydrase 1 (P00915 whole entry): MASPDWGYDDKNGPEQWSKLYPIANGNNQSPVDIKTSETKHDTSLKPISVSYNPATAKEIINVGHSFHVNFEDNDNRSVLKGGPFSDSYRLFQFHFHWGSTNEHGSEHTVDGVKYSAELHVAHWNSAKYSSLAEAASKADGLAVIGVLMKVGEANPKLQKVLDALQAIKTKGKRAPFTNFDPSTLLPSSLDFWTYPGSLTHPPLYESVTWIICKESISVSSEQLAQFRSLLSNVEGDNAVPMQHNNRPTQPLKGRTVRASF

SMILES	Ki [1] [nM]	Activity [2]	Activity [3]	further results
NS(=O)(=O)NCCn1ccnc1[N+](=O)[O-]	41	–	–	–
Cc1ncc([N+](=O)[O-])n1CCNC(=S)Nc1ccc(S(N)(=O)=O)cc1	7.3	Active	Active	–
Cc1ncc([N+](=O)[O-])n1CCNS(N)(=O)=O [DTP-348]	–	Active	Active	Activity [4]: Dose-dependent effect; Time [5]: 25.43 days; Activity [6]: Non-toxic; TGI [7]: Active; Activity [8]: Dose-dependent effect
Cc1ncc([N+](=O)[O-])n1CCNC(=S)NCc1ccc(S(N)(=O)=O)cc1	7.2	–	–	–
COc1cccc2c1C(=O)c1c(O)c3c(c(O)c1C2=O)C[C@@](O)(C(=O)CO)C[C@@H]3O[C@H]1C[C@H](N)[C@H](O)[C@H](C)O1 [DOXORUBICIN]	–	–	–	Activity [13]: Non-toxic; Time [14]: 23.39 days; TGI [15]: Active
Cc1ncc([N+](=O)[O-])n1CCOS(N)(=O)=O	–	Active	Active	–

Now from value to compound, other results behind:

Ki [1] [nM]	SMILES	Activity [2]	Activity [3]	further results
21	Cc1nccn1CCCNS(N)(=O)=O	–	–	–
> 20000	CS(=O)(=O)NCCn1ccnc1[N+](=O)[O-]	–	–	Ki [9]: > 20000 nM; Ki [10]: > 20000 nM; Ki [11]: > 20000 nM
> 20000	Cc1ncc([N+](=O)[O-])n1CCNS(C)(=O)=O	–	–	Ki [9]: > 20000 nM; Ki [10]: > 20000 nM; Ki [11]: > 20000 nM
8	NS(=O)(=O)c1ccc(CCNC(=O)Cn2ccnc2[N+](=O)[O-])cc1	–	–	–
8.3	Cc1ncc([N+](=O)[O-])n1CCNC(=S)NCCc1ccc(S(N)(=O)=O)cc1	Active	Active	Activity [12]: Active
